Values after ≈ are worked out from the molar mass of the structure shown. Active and inactive are the calls of the source. No cut-off for these calls is given here.
Tests used:
[1] = system: Mycolicibacterium smegmatis; test: Antibacterial activity against Mycobacterium smegmatis MC2 155 by microplate dilution method; format: functional; conditions: str. MC2 155
How it was run: (§1)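 M. smegmatis MC2 155 tested by microplate broth dilution. Highest concentration tested was 620.0 µg/mL. Read-out was MIC, and MBC where determined.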

[2] = system: Mycobacterium tuberculosis; test: Antitubercular activity against Mycobacterium tuberculosis H37Rv by radiometric method; format: functional
How it was run: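 M. tuberculosis H37Rv (ATCC […], drug-susceptible) tested by the radiometric BACTEC method. MIC was judged from ΔGI against a control vial inoculated at 10⁻² dilution. MBC was also determined. Highest concentration tested was 620.0 µg/mL.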

[3] = system: Mycobacterium tuberculosis; test: Antitubercular activity against Mycobacterium tuberculosis H37Rv infected in human U937 cells by radiometric method; format: functional, U-937
[4] = system: Mycobacterium tuberculosis; test: Antitubercular activity against Mycobacterium tuberculosis H37Rv infected in human U937 cells at MBC by radiometric method; format: functional, U-937
[5] = system: U-937; test: Cytotoxicity against human U937 cells; format: cell-based
[6] = target: Mycothione reductase (Mycobacterium tuberculosis) (UniProt P9WHH3); test: Inhibition of Mycobacterium tuberculosis mycothiol disulfide reductase assessed as NADPH oxidation at 800 uM by Ellmans reagent method
How it was run: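 M. tuberculosis mycothiol disulfide reductase (NADPH-dependent) used with the mycothiol analogue BnOMSH as substrate. Activity was followed as the increase in absorbance at […] from reduction of Ellman's reagent by the BnOMSH formed.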

[7] = system: Mycolicibacterium smegmatis; test: Antibacterial activity against Mycobacterium smegmatis MC2 155 at 620 ug/ml by microplate dilution method; format: functional, organism-based; conditions: str. MC2 155; how it was run: as §1

Chain of Mycothione reductase (Mycobacterium tuberculosis) (P9WHH3 whole entry): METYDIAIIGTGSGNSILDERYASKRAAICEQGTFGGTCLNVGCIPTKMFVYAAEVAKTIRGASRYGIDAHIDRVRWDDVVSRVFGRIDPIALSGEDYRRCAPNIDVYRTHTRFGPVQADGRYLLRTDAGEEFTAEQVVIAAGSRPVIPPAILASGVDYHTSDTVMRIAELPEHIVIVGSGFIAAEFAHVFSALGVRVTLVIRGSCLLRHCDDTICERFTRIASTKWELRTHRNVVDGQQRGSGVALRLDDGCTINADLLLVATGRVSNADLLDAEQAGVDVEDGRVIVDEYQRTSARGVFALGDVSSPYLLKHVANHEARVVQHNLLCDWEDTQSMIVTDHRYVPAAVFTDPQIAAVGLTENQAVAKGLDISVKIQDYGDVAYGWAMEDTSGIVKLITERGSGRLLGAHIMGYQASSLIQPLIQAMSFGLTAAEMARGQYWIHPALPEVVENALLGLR

Compound | MBC [1] | MIC [1] | MIC [2] | MIC [3] | MBC [3] | inhibition (INH) [4] | IC50 [5] | inhibition [6] | MIC [7]
O=C(O)c1cn(C2CC2)c2cc(N3CCNCC3)c(F)cc2c1=O [CIPROFLOXACIN] | 2.2 µM (≈ 0.729 µg/mL) | 1.5 µM (≈ 0.497 µg/mL) | – | – | – | – | – | – | –
NNC(=O)c1ccncc1 [ISONIAZID] | – | – | 1.4 µM (≈ 0.192 µg/mL) | 2.9 µM (≈ 0.398 µg/mL) | – | – | – | – | –
O=C(/C=C/c1ccccc1)c1ccc(O)cc1O [2',4'-DIHYDROXYCHALCONE] | 234 µM (≈ 56.3 µg/mL) | 469 µM (≈ 113 µg/mL) | 195 µM (≈ 46.9 µg/mL) | 195 µM (≈ 46.9 µg/mL) | 416 µM (≈ 100 µg/mL) | 99.5% | 80.2 µM | inactive | –
COc1c(O)ccc(C(=O)/C=C/c2cccc(O)c2)c1O | – | – | – | – | – | – | 333 µM | – | –
O=C1C[C@@H](c2ccccc2O)Oc2cc(O)cc(O)c21 | 441 µM (≈ 120 µg/mL) | 110 µM (≈ 30 µg/mL) | 368 µM (≈ 100 µg/mL) | 368 µM (≈ 100 µg/mL) | 735 µM (≈ 200 µg/mL) | 99.5% | 110 µM | inactive | –
COc1cccc2c1C(=O)c1c(O)c3c(c(O)c1C2=O)C[C@@](O)(C(=O)CO)C[C@@H]3O[C@H]1C[C@H](N)[C@H](O)[C@H](C)O1 [DOXORUBICIN] | – | – | – | – | – | – | 1.1 µM | – | –
O=C(/C=C/c1cccc(O)c1)c1ccc(O)cc1O | – | – | 417 µM (≈ 107 µg/mL) | 184 µM (≈ 47.1 µg/mL) | 368 µM (≈ 94.2 µg/mL) | 99.5% | 415 µM | inactive | inactive

— ChEMBL document CHEMBL1154857, “Antimycobacterial flavonoids from the leaf extract of Galenia africana” (J Nat Prod, 2009)
